The nature of this data set: Toxicity liver stage against HepG2, at 10uM. The format is cell-based. The arrangement: test concentration 10 uM, cell line HepG2-A16-CD81EGFP. The note with it: human, HepG2-A16-CD81EGFP cells; read-out: INHIBITION
In outline:
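Uninfected HepG2-A16-CD81EGFP cells, 3 × 10^3 per well, 1536-well, plated on prespotted compound at 10 μM final, parasite-free screening media added to match infected plates; puromycin 10 μM positive, DMSO 0.5% negative; run in parallel with 48 h PbLuc assay at 37 °C, 5% CO2; viability by CellTiter-Glo luminescence, normalized to controls.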
As to `CCC(C)NC(=O)c1coc(COc2cccc(F)c2)n1` (configuration not stated), the cytotoxicity at 10 µM was -146%.

In the case of `Cc1ccnc(NCc2ccccc2N2CCOCC2)n1`, the cytotoxicity at 10 µM was -0.268%.

As to `O=C(O)c1csc(S(=O)(=O)Nc2c(F)cccc2-n2cccn2)c1`, the cytotoxicity at 10 µM is -7.32%. The figure for `O=C(C1CC1)N1C[C@@H](F)[C@@H](OCc2nc3ccccc3[nH]2)C1` is -0.0342%. The figure for `O=C(NCC1CCS(=O)(=O)C1)c1ccc(NC(=O)c2ccco2)cc1` (configuration not stated) is 3.25%. The figure for `COC(=O)c1ccc(CNC(C)c2ccc(S(C)(=O)=O)cc2)cc1` (configuration not stated) is 5.21%. With `CN(CC1CCCCO1)c1ncnc2cc(F)ccc12` (configuration not stated), the cytotoxicity at 10 µM was -2.15%. The figure for `Cn1ccc(C(=O)NC2CCC23CCN(Cc2nccs2)CC3)c1` (configuration not stated) is -136%; for `CCN1C(=O)CO[C@@H]2CN(C(=O)C3CCOCC3)C[C@H]21` it is -78.2%; for `COc1ncccc1CN1CCC2(CC1)COCCN2C` it is 16.6%. The figure for `CC(NCc1c(C(C)C)nn(C)c1N(C)C)C(=O)NC1CCCC1` (configuration not stated) is 0.966%. The figure for `COc1cc(C)nc(N2CCN(C(=O)CCc3ccncc3)CC2)n1` is -5%. Take `COCC1CCCN(CCCc2cccc(OC)c2)C1` (configuration not stated): the cytotoxicity at 10 µM is 2.41%. The result for `CCN1CCCC1CNC(=O)CCc1cccs1` (configuration not stated) reads -9.09%. For `COCCCSc1ccc(NC(=O)Nc2cn[nH]c2)cc1`, the cytotoxicity at 10 µM worked out at 2.54%. `CCN1CCC(CNCc2c[nH]nc2C(C)(C)C)C1` (configuration not stated): the cytotoxicity at 10 µM is -7.77%. The result for `Cc1ccc(C2CCCN(S(=O)(=O)N3CCOCC3)C2)nc1` (configuration not stated) reads 4.25%. The figure for `Cc1ccccc1CN(Cc1ccccn1)C(=O)CN(C)C(C)C` is -0.675%; for `O=C(c1ccccn1)N1C[C@H]2CCC[C@@]2(COCC2CCOCC2)C1` it is -76.3%. In the case of `COc1ccc(Cc2cccc(C3CCN(C)CC3)n2)cc1`, the cytotoxicity at 10 µM came out at 0.153%. The figure for `COC(=O)c1sc2cccc(F)c2c1CNC(=O)C1CC1` is -11.4%; for `CNS(=O)(=O)Cc1ccc(CNC(=O)Nc2cn[nH]c2)cc1` it is -0.935%; for `CC(=O)N1CCC(c2cncc(N3CCOCC3)n2)CC1` it is 3.66%. The result for `COCC(NC(=O)c1cc(C)n(C)n1)c1cccc(C(F)(F)F)c1` (configuration not stated) reads 9.43%; that for `CCc1sc(C(=O)NC2CC2)cc1C`, 14.5%; that for `CCc1nnc2n1CCN(Cc1csc(Cc3ccccc3)n1)C2`, -25%. `COc1ccc(C(=O)C2CCCN(c3cc(C#N)ccn3)C2)cc1F` (configuration not stated): the cytotoxicity at 10 µM is -0.0739%. `CN1CCCC(CCC(=O)N2CCc3onc(C(=O)N(C)C)c3C2)C1` (configuration not stated): the cytotoxicity at 10 µM is -11%. The result for `O=C(NCCCn1cccn1)c1nnc2ccccc2n1` reads 0.14%; that for `CN(C)C[C@H]1C[C@@H]2CN(C(=O)c3ccco3)C[C@@H]2O1`, -5.77%. The figure for `Cn1nc2c(c1NC(=O)c1ccc(C3CCCN3C3CCC3)s1)CCC2` (configuration not stated) is -5.08%; for `c1cnn(CC2CCCCN2Cc2cn3ccsc3n2)c1` (configuration not stated) it is -7.08%. Take `Cc1nc(-n2cnnc2)ccc1-c1cccc2c1CCNC2`: the cytotoxicity at 10 µM came out at 12.2%. The figure for `O=C(CCOCC(F)(F)F)N1CCCC1c1noc(C2CC2)n1` (configuration not stated) is 0.111%; for `O=C(Nc1ccc(CCN2CCSCC2)cc1)NC1CC1` it is -12.1%; for `CN1CCOCC12CCN(c1ccc(C#N)cc1)CC2` it is -4.23%. The result for `CCOc1ccc(OC2CCCN(c3cnn(C)c3)C2=O)cc1` (configuration not stated) reads 0.118%; that for `CCNC(=O)[C@@H]1C[C@H](N)CN1C(=O)C1(c2ccc(OC)cc2)CCCC1`, 5.67%. With `Cc1cc(C(=O)CN2CCN(c3ncccn3)CC2)c(C)n1C(C)C`, the cytotoxicity at 10 µM was determined as 9.71%. The figure for `CS(=O)(=O)N1CCC(OCCCc2ccccc2)C1` (configuration not stated) is 8.13%; for `Cc1cccc(CN2C[C@@H]3CN(C(=O)NC(C)C)C[C@@H]3C2=O)c1` it is -12.9%. In the case of `CCOc1ccc(N(C)S(=O)(=O)c2c[nH]c(C(C)C)n2)cc1`, the cytotoxicity at 10 µM is -4.52%. Consider `N#Cc1cccc(CN2CC[C@@H]3[C@@H]2CC(=O)N3Cc2ccncc2)c1`, for which the cytotoxicity at 10 µM is -73.7%. The figure for `CC(C)C[C@H](NC(=O)Cc1csc(-c2cccc(Cl)c2)n1)C(=O)O` is 3.51%; for `Cc1csc2c(=O)n(CCN3CCNCC3)cnc12` it is -3.5%; for `Cc1cc(C2CCC2)nc(N2CCN(Cc3nccn3C)CC2)n1` it is -6.86%.

As to `CCc1cnc2c(c1NCc1ccncc1)c(=O)n(C)c(=O)n2C`, the cytotoxicity at 10 µM was -12.1%.

As to `CC(C)n1cc(N2CC(C(=O)N3CCN(C)CC3)CC2=O)cn1` (configuration not stated), the cytotoxicity at 10 µM worked out at 1.44%. Regarding `Fc1ccc(-c2cnc(CN3CCn4c(nnc4C4CC4)C3)o2)cc1`, the cytotoxicity at 10 µM was -13.4%. The figure for `Cc1noc(C)c1C(=O)NCc1ccc(N2CCC(C)CC2)nc1` is 8.43%. The result for `CN(Cc1ccc(N(C)C)cc1)C(=O)CS(=O)(=O)c1ccc(Cl)cc1` reads 22.2%; that for `CCOCCCC(=O)Nc1cc(C(N)=O)ccc1N1CCCCC1`, -48%.

For the molecule `Cc1noc(C)c1CN(C)C(=O)c1ccc(C(F)(F)F)nc1`, the cytotoxicity at 10 µM was -10%.

In the case of `Cc1[nH]nc(CCC(=O)N2C[C@@H]3CC[C@H]2CN(C(=O)N(C)C)C3)c1C`, the cytotoxicity at 10 µM was determined as 3.8%. The result for `CS(=O)(=O)NCC1CCCN(C(=O)Nc2ccccc2Cl)C1` (configuration not stated) reads -9.73%; that for `COc1ccccc1-n1nc(-c2ccco2)n(CC(=O)NC2CC2)c1=O`, 0.355%; that for `O=C1CCCCCN1Cc1nc(C2(c3ccc(F)cc3)CCOC2)no1` (configuration not stated), 21.1%. The result for `Cc1cc(C[C@@H]2COC[C@@H]2NC(=O)CN2CCCCCC2)on1` reads 1.29%; that for `COc1ccccc1C(=O)N1CC2(COC(C)(C)OC2)C1`, -6.4%. The figure for `CCOCC(O)CN1CCN(C(=O)CC(C)C)CC1` (configuration not stated) is -6.98%. Regarding `O=C(NCCN1CCOCC1)c1cc(-c2ccccc2Cl)[nH]n1`, the cytotoxicity at 10 µM is -4.02%. The result for `Cc1cccc(S(=O)(=O)N2C[C@@H]3C[C@H](C(=O)N(C)C)[C@H](C2)O3)c1` reads -5.18%; that for `COc1cc2nc(C)sc2cc1NC(=O)CN(C)C(C)C`, -3.93%; that for `Cc1cc(C)n2ncc(CN3CCC(Cn4cc(CO)nn4)CC3)c2n1`, 7.85%. Consider `COCCOc1ccccc1C(=O)NCCN(C)C(C)C`, for which the cytotoxicity at 10 µM stood at 0.449%. In the case of `CNC(=O)C(C)(C)CNC(=O)Nc1ccc(C)cn1`, the cytotoxicity at 10 µM is 0.973%. For `COc1ccc(NC(=O)Cn2nc(C)c(C)cc2=O)cc1`, the cytotoxicity at 10 µM was 4.2%.

In the case of `Cc1ccc(-c2noc(CN3CCC(c4ccn[nH]4)CC3)n2)cc1`, the cytotoxicity at 10 µM came to 12.6%. The result for `CN(C)CCN1CCO[C@H]2CN(C(=O)N(C)C)C[C@H]21` reads 0.657%; that for `O=C([C@@H]1C[C@@H]2CCN(C3CCOCC3)C[C@H]2O1)N1CCOCC1`, 0.763%. The figure for `CC(C)(C)c1cnc(CN2CCC[C@H]2CO)o1` is -14.8%; for `CS(=O)(=O)N1CCN(C(=O)c2cc(-c3cccs3)cs2)CC1` it is 1.8%. The figure for `Cc1cc(C)nc(N2CCC(c3ccnc(N(C)C)n3)CC2)n1` is 21.1%; for `CCN(CCCc1ccccc1)CC1(C)Cc2c(N)nc(N)nc2O1` (configuration not stated) it is 0.822%. Consider `CS(=O)(=O)N1CC2(CCN(CC3CC3)C2)Cc2ccccc21` (configuration not stated), for which the cytotoxicity at 10 µM was -1.93%. The figure for `COc1ccccc1OCCNCCn1cccn1` is -4.53%; for `Cc1nc(CN2C(=O)CCC23CCN(Cc2ccoc2)CC3)cs1` it is -0.902%. The result for `Cc1cc(NC(=O)N2CCN(C)CC2C)n(Cc2ccccc2)n1` (configuration not stated) reads 11.4%; that for `O=C(O)C(c1ccc2c(c1)OCCO2)N1CCC(N2CCSCC2)CC1` (configuration not stated), -1.1%; that for `CCn1nc2c(cc1=O)CN(Cc1coc(-c3ccccc3)n1)CC2`, -10.9%. `CC(NCc1cnc(C2CCC2)s1)c1cccc(-n2ccnc2)c1` (configuration not stated): the cytotoxicity at 10 µM came out at 4.12%. The figure for `Cc1cn2c(n1)CCC(NC(=O)COCCOc1ccccc1)C2` (configuration not stated) is -4.44%; for `CC(C)=CCN1CCN(Cc2nccn2C)C(C)C1` (configuration not stated) it is -14.4%; for `OCC(O)CSCc1ccc(F)cc1Cl` (configuration not stated) it is -138%. Take `CC(C)OCCOCc1cccc(NC(=O)N2CCCC(O)C2)c1` (configuration not stated): the cytotoxicity at 10 µM was -5.01%. As to `Cn1cccc(NC(=O)N2CCC(CSc3ccccc3)C2)c1=O` (configuration not stated), the cytotoxicity at 10 µM was found to be 40.2%.

Consider `CC(C)NC(=O)N1CCC(c2nnc3n2CCNC3)CC1`, for which the cytotoxicity at 10 µM came out at 10.4%. The result for `c1cnc(N2CCO[C@H]3CN(Cc4cc[nH]n4)C[C@H]32)cn1` reads 9.07%. The result for `CCC(C)NC(=O)Nc1cccc(OCCCC#N)c1` (configuration not stated) reads -2.01%; that for `O=C(CN1CCOc2ccc(Cl)cc21)NCc1ncc[nH]1`, -0.307%. As for `COc1cc(Cl)c(CN2CCC(C(N)=O)C2)cc1Cl` (configuration not stated), the cytotoxicity at 10 µM was -2.4%.

`Cn1cc(CN2CCCC23CCN(C(=O)c2ccccc2)CC3)cn1`: the cytotoxicity at 10 µM is 0.613%. The figure for `Cc1ccc(S(=O)(=O)N2CCN(C)c3ccncc32)cc1F` is 9.21%; for `CC(C)NC(=O)C1CCc2nnc(C(C)(C)C)n21` (configuration not stated) it is 2.74%; for `Cc1n[nH]c(SCC(=O)N[C@@H](C)C(N)=O)n1` it is 8.07%.

As for `Cc1occc(=O)c1OCc1noc(C(=O)NCC2CC2)n1`, the cytotoxicity at 10 µM was -2.51%. Regarding `CCOC(=O)C1(O)CCN(C(=O)Nc2cccc(F)c2)CC1`, the cytotoxicity at 10 µM was -144%.

These data come from ChEMBL document CHEMBL4513216, “Probing the Open Global Health Chemical Diversity Library for Multistage-Active Starting Points for Next-Generation Antimalarials” (ACS Infect Dis, 2020).
